In article PMC7474130 (Journal of Pharmaceutical Analysis, 2020):
Like-named read-outs stand apart in the source and are kept apart here.

Experiments:
[1] = Stability of analytes in rat plasma under different storage conditions; assay type: in vitro ADME
Method in brief: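 Blank rat plasma spiked at three QC concentrations, five replicates each. Plasma (100 μL) was precipitated with three volumes of acetonitrile plus IS, vortexed 5 min, centrifuged at 13,000 × g for 10 min at 4 °C, then dried under nitrogen. It was reconstituted in initial mobile phase and re-centrifuged. Extracts were held in the auto-sampler at 4 °C, then 3 μL injected. Quantitation used analyte/IS peak-area ratios on a 1/concentration2-weighted linear calibration.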

[2] = assay type: in vivo, Male Sprague-Dawley (SD) rats; conditions: for Cmax / half-life: male, Sprague-Dawley, rat, po, 6.8 g/kg
Method in brief: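 Untreated male SD rats (220 ± 20 g; six) were housed at 25 ± 3 °C and 45 ± 5% humidity with free access to food and water. Plasma was analysed by UHPLC-Q-Orbitrap-MS (IS, 1/concentration2-weighted calibration), with non-compartmental analysis.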

[3] = assay type: in vivo, Male Sprague-Dawley (SD) rats; conditions: plasma; for AUC0-t / AUC0-∞: IM rats, oral ZSS aqueous extract 6.8 g/kg, mean ± SD, n = 6; for Cmax / Tmax / half-life: male, Sprague-Dawley, rat, po, 6.8 g/kg
Method in brief: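 Male SD rats (220 ± 20 g) made insomniac with PCPA 400 mg/kg i.p. daily for three days (suspended in 0.5% CMC-Na); six rats. Plasma (3500 × g, 10 min, 4 °C) was held at −80 °C. Analysis used UHPLC-Q-Orbitrap-MS with internal standards and non-compartmental parameters.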

[4] = extracted plasma QC samples, 4 °C for 12 h (auto-sampler), high QC level
[5] = extracted plasma QC samples, 4 °C for 12 h (auto-sampler), low QC level
[6] = extracted plasma QC samples, 4 °C for 12 h (auto-sampler), middle QC level
[7] = rat plasma, Frozen for 30 days (−80 °C), high QC level
[8] = rat plasma, Frozen for 30 days (−80 °C), low QC level
[9] = rat plasma, Frozen for 30 days (−80 °C), middle QC level
[10] = rat plasma, Three freeze-thaw cycles, high QC level
[11] = rat plasma, Three freeze-thaw cycles, low QC level
[12] = rat plasma, Three freeze-thaw cycles, middle QC level
[13] = NC rats, oral ZSS aqueous extract 6.8 g/kg, plasma, mean ± SD, n = 6

| SMILES | Stability, Accuracy (RE, %) [1, 4] [%] | Stability, Accuracy (RE, %) [1, 5] [%] | Stability, Accuracy (RE, %) [1, 6] [%] | Stability, Accuracy (RE, %) [1, 7] [%] | Stability, Accuracy (RE, %) [1, 8] [%] | Stability, Accuracy (RE, %) [1, 9] [%] | Stability, Accuracy (RE, %) [1, 10] [%] | Stability, Accuracy (RE, %) [1, 11] [%] | Stability, Accuracy (RE, %) [1, 12] [%] | AUC0-t [2, 13] [μg/L･h] | AUC0-∞ [2, 13] [μg/L･h] | Cmax ([2]; plasma) [µg/mL] | half-life ([2]; plasma) [min] | AUC0-t [3] [μg/L･h] | AUC0-∞ [3] [μg/L･h] | Cmax [3] [µg/mL] | Tmax [3] [min] | half-life [3] [min] | further results |
| --- | --- | --- | --- | --- | --- | --- | --- | --- | --- | --- | --- | --- | --- | --- | --- | --- | --- | --- | --- |
| COc1ccc2c(c1O)-c1c(O)c(OC)cc3c1[C@H](C2)[N+](C)(C)CC3 [Magnoflorine, magnoflorine] | 11.25 | −4.56 | −11.99 | 9.01 | −14.77 | 0.05 | 8.06 | −5.49 | 5.31 | 54.56 ± 21.90 | 69.51 ± 28.52 | 0.0406 ± 0.0127 | 190 ± 118 | 45.13 ± 24.46 | 51.87 ± 23.75 | 0.0351 ± 0.0137 | 12 ± 4.2 | 161 ± 76.8 | – |
| COc1cc2c(cc1O)C(Cc1ccc(O)cc1)NCC2 (stereo not drawn) [Coclaurine, coclaurine] | 7.71 | 14.88 | 3.35 | −1.99 | 14.76 | 9.58 | 8.75 | 11.85 | 9.48 | 1.08 ± 0.30 | 1.13 ± 0.27 | 0.00198 ± 0.00082 | 27 ± 10.2 | 0.91 ± 0.26 | 0.93 ± 0.28 | 0.00248 ± 0.00098 | 13.8 ± 5.4 | 24.6 ± 16.8 | Tmax [2, 13]: 16.2 ± 5.4 min |
| COc1cc2oc(-c3ccc(O)cc3)cc(=O)c2c(O)c1[C@@H]1O[C@H](CO)[C@@H](O)[C@H](O)[C@H]1O [swertisin] | – | – | – | – | – | – | – | – | – | – | – | – | – | – | – | – | – | – | concentration in rat plasma ([2]; after oral administration of ZSS aqueous extract): too low for detection; content in bile and feces ([2]; after oral administration of ZSS aqueous extract, data not open): high content |
